Reference: PMC8741576 (Molecular Diversity, 2022)
Read-outs that look alike come from different tables or passages of the source.

Key:
[1] = test system: LN-229 glioblastoma cells; assay: Antiproliferative screening, MTS cell viability assay; type: cell-based; details: Homo sapiens, LN-229, 72 h, read-out: IC50 LN-229
[2] = test system: Capan-1 pancreatic adenocarcinoma cells; assay: as above; type: cell-based; details: Homo sapiens, CAPAN-1, 72 h, read-out: IC50 Capan-1
[3] = test system: HCT-116 colorectal carcinoma cells; assay: as above; type: cell-based; details: Homo sapiens, HCT-116, 72 h, read-out: IC50 HCT-116
[4] = test system: NCI-H460 lung carcinoma cells; assay: as above; type: cell-based; details: Homo sapiens, NCI-H460, 72 h, read-out: IC50 NCI-H460
[5] = test system: DND-41 acute lymphoblastic leukemia cells; assay: Antiproliferative screening, IncuCyte cell growth; type: cell-based; details: Homo sapiens, DND41, 72 h, read-out: IC50 DND-41
[6] = test system: HL-60 acute myeloid leukemia cells; assay: Antiproliferative screening, IncuCyte cell growth; type: cell-based; details: Homo sapiens, HL-60, 72 h, read-out: IC50 HL-60
[7] = test system: K-562 chronic myeloid leukemia cells; assay: Antiproliferative screening, IncuCyte cell growth; type: cell-based; details: Homo sapiens, K562, 72 h, read-out: IC50 K-562
[8] = test system: Z-138 non-Hodgkin lymphoma cells; assay: Antiproliferative screening, IncuCyte cell growth; type: cell-based; details: Homo sapiens, Z-138, 72 h, read-out: IC50 Z-138
[9] = test system: human coronavirus OC43; assay: Antiviral assay, virus-induced cytopathic effect, MTS, HEL cells; type: cell-based; details: HEL cell culture
[10] = Cytotoxicity in MT-4 cell culture; type: cell-based; details: human, MT-4 cells
[11] = test system: HIV-1 NL4.3; assay: Antiretroviral assay in MT-4 cells, cytopathic effect; type: cell-based
Outline: (§1)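 MT-4 cells (1 × 10^6 cells/mL) were pre-incubated with test compound for 30 min at 37 °C. HIV-1 NL4.3 or HIV-2 ROD was then added according to the CCID50 of the viral stock. Cytopathic effect was scored microscopically 5 days post-infection. […] SI was taken as the CC50/EC50 ratio.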

[12] = test system: HIV-2 ROD; assay: as above; type: cell-based
Outline: as §1

[13] = test system: human coronavirus 229E
[14] = in vitro; details: human
[15] = in vitro; details: human; remark: listed apart in the source
[16] = test system: HEL 299 normal human lung fibroblasts; assay: Antiproliferative screening on noncancerous cells; details: Homo sapiens, HEL 299, read-out: IC50 HEL 299
[17] = test system: human solid tumor and leukemia cell lines; type: cell-based; details: read-out: Antiproliferative IC50 across cancer cell lines
[18] = test system: C. violaceum ATCC31532 QS-reporter strain; assay: Anti-QS screening, violacein production; type: cell-based; details: Chromobacterium violaceum, ATCC31532, read-out: Anti-QS IC50
[19] = test system: MT-4 cells; assay: Cytotoxicity in MT-4 cell culture; type: cell-based; details: read-out: Cytotoxicity (CC50); MT-4 cell culture

Structure (SMILES) | IC50 [1] | IC50 [2] | IC50 [3] | IC50 [4] | IC50 [5] | IC50 [6] | IC50 [7] | IC50 [8] | SI, selectivity index (CC50 to EC50 ratio) OC43 [9] | CC50 at 5 days [10] | SI, selectivity index (CC50 to EC50 ratio) HIV-1 NL4.3 ([11]; MT-4 cell culture) | CC50 [14] | IC50 [16] | SI, selectivity index (CC50 to EC50 ratio) 229E ([13]; HEL cell culture) | also measured
CCN(CC)CCCC(C)Nc1ccnc2cc(Cl)ccc12 (stereo not drawn) [CQ, chloroquine, reference compound] | 8.9 ± 2.3 µM | 46.1 ± 1.3 µM | 65.5 ± 7.3 µM | > 100 µM | 59.5 ± 3.5 µM | > 100 µM | 50.6 ± 2.9 µM | 47.4 ± 5.3 µM | 31.4 | > 100 µM | > 3.2 | 40.8 ± 2.2 µM | 84.7 ± 15.3 µM | – | SI, selectivity index (CC50 to EC50 ratio) HIV-2 ROD ([12]; MT-4 cell culture): > 26.3; SI, selectivity index (CC50 to EC50 ratio) 229E [13]: 29.1; selectivity ratio [15]: ~30
Nc1cc(Cl)ccc1C(=O)NCCCCNc1ccnc2cc(Cl)ccc12 [Compound 12, 2-Amino-4-chloro-N-{4-[(7-chloroquinolin-4-yl)amino]butyl}benzamide] | 2.8 ± 1.2 µM | 6.3 ± 2.8 µM | 8.9 ± 3 µM | 7.3 ± 1.5 µM | 9.2 ± 2.2 µM | 9.8 ± 3.5 µM | 8.4 ± 3.2 µM | 7.2 ± 2.6 µM | > 10.4 | – | – | 8.3 ± 0.78 µM | 7.4 ± 1.2 µM | 4.6 | IC50 [17]: 2 to 10 µM
Nc1ccc(Br)cc1C(=O)NCCCCNc1ccnc2cc(Cl)ccc12 [Compound 13, 2-Amino-5-bromo-N-{4-[(7-chloroquinolin-4-yl)amino]butyl}benzamide] | 3.1 ± 0.8 µM | 5.4 ± 1.8 µM | 7 ± 0.3 µM | 5.3 ± 0.4 µM | 7.8 ± 4.1 µM | 10.3 ± 3.2 µM | 7.7 ± 1.1 µM | 6 ± 2.6 µM | 5.0 | – | – | 7.5 ± 1.3 µM | 7.8 ± 1.8 µM | 5.4 | IC50 [18]: 3.7 µM; IC50 [17]: 2 to 10 µM
COc1cc(NC(C)CCCNC(=O)c2ccccc2N)c2ncccc2c1 (stereo not drawn) [Compound 14, 2-Amino-N-{4-[(6-methoxyquinolin-8-yl)amino]pentyl}benzamide] | > 100 µM | > 100 µM | > 100 µM | 76.7 ± 25 µM | > 100 µM | > 100 µM | > 100 µM | > 100 µM | – | 78.2 ± 9.3 µM | 8.4 | – | > 100 µM | – | –
COc1cc(NC(C)CCCNC(=O)c2cc(Br)ccc2N)c2ncccc2c1 (stereo not drawn) [Compound 16, 2-Amino-5-bromo-N-{4-[(6-methoxyquinolin-8-yl)amino]pentyl}benzamide] | > 100 µM | > 100 µM | > 100 µM | > 100 µM | > 100 µM | > 100 µM | > 100 µM | > 100 µM | – | 56.4 ± 1.6 µM | 4.0 | – | > 100 µM | – | –
CC(Cn1cnc2c(N)ncnc21)OCP(=O)(O)O (stereo not drawn) [PMPA, 2-phosphonomethoxypropyl adenine] | – | – | – | – | – | – | – | – | – | – | – | – | – | – | CC50 [19]: > 100 µM; EC50 ([11]; read-out: Antiviral activity (EC50) HIV-1 NL4.3, MT-4 cell culture, 5 days post-infection): 1.6 µM; EC50 ([12]; read-out: Antiviral activity (EC50) HIV-2 ROD, MT-4 cell culture, 5 days post-infection): 0.6 µM
COc1cc(NC(C)CCCN)c2ncccc2c1 (stereo not drawn) [PQ, primaquine, reference compound] | 45.4 ± 1.2 µM | 45.6 ± 3.5 µM | 53.9 ± 4.2 µM | > 100 µM | 50.2 ± 16.7 µM | 28.4 ± 1.6 µM | 40.5 ± 6 µM | 11.4 ± 1.1 µM | – | 17.9 ± 8 µM | – | > 100 µM | > 100 µM | – | Anti-HIV / antiretroviral activity in words ([11]; MT-4 cells): no anti-HIV activity; Anti-HIV / antiretroviral activity in words ([12]; MT-4 cells): no anti-HIV activity
CCC(CC)COC(=O)[C@H](C)N[P@](=O)(OC[C@H]1O[C@@](C#N)(c2ccc3c(N)ncnn23)[C@H](O)[C@@H]1O)Oc1ccccc1 [Remdesivir, remdesivir, reference compound] | – | – | – | – | – | – | – | – | > 250 | – | – | > 10 µM | – | > 160 | –
